This note sets out measurements from ChEMBL document CHEMBL4477236 (ACS Med Chem Lett, 2016).

SMILES strings stand for the structures. Active and inactive are the calls of the source. No cut-off for these calls is given here.

Experiment [1] has as its target T1, Androgen receptor (Homo sapiens) (UniProt P10275).
T1 sequence (whole entry): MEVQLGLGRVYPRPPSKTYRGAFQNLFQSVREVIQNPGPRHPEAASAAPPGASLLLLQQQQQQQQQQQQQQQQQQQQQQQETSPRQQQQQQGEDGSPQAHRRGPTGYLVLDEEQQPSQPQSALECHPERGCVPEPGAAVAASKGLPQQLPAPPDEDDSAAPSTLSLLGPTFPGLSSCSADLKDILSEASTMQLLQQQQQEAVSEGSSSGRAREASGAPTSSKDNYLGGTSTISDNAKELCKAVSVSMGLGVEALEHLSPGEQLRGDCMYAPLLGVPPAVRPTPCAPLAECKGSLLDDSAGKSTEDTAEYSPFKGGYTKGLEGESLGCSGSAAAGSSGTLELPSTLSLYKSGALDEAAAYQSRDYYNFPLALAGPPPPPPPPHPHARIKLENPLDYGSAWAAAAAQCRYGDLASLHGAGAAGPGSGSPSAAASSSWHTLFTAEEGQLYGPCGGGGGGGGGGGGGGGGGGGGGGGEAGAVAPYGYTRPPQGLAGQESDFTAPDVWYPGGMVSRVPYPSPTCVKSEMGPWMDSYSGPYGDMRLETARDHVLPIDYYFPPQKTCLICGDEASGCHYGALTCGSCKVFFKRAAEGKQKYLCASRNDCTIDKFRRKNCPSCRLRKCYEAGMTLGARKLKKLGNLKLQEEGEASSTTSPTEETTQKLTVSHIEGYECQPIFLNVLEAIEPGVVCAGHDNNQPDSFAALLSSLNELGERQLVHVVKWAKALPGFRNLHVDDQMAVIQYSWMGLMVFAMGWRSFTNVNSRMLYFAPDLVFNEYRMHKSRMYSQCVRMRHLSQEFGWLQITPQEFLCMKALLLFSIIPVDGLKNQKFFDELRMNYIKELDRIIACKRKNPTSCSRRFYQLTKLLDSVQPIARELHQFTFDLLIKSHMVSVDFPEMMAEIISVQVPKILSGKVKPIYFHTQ
Description: Inhibition of DHT-induced androgen receptor transactivation in human LNCaP cells at 10 uM after 24 hrs by luciferase reporter gene assay relative to control. Format: cell-based. In outline:
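LNCaP cells dual-transfected with the probasin luciferase reporter AAR2-luc plus the Renilla vector pRL-null. Cells treated with compound at 10 μM for 24 h with 10 nM DHT. Luminescence read and normalized to Renilla activity. Result expressed as fold induction over unstimulated baseline. Replicates from three independent experiments.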
Background: A reporter such as luciferase makes a cellular process visible.

The subject of experiment [2] is CWR22R. Description: Antiproliferative activity against human CWR22Rv1 cells after 7 days by MTT assay. It counts as functional, cell-based. The conditions noted are these: 22Rv1, 168 h. In outline:
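MTT proliferation assay in CWR22Rv1 human prostate cancer cells. GI50, the concentration causing 50% growth inhibition, was read from dose–response curves.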
(In general: Tetrazolium dyes change colour on reduction, which living cells bring about.)

Experiment [3] relates to LNCaP. Description: Antiproliferative activity against human LNCAP cells after 7 days by MTT assay. Format: functional, cell-based. As to conditions: 168 h. The gist of the method: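 LNCaP cell growth measured by MTT assay. GI50, the concentration giving 50% growth inhibition, was obtained by nonlinear regression of dose–response curves pooled from at least three independent experiments; SEM < 10%.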

Experiment [4] concerns the target T2, Steroid 17-alpha-hydroxylase/17,20 lyase (Homo sapiens, UniProt P05093).
T2 sequence (P05093 whole entry): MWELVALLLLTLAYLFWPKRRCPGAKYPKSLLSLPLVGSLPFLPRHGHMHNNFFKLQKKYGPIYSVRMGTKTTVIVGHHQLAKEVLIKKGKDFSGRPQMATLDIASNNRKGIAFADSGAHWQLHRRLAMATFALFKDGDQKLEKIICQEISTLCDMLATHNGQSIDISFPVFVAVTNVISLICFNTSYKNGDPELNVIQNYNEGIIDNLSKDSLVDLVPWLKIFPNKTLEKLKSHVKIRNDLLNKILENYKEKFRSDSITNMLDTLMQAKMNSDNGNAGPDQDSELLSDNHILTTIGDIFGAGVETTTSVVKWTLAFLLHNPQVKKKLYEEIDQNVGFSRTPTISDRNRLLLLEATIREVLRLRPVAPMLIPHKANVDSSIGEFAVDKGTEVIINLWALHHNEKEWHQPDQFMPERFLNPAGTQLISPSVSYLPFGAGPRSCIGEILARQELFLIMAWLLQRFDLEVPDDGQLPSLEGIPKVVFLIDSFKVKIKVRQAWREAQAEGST
Description: Inhibition of CYP17 (unknown origin). In outline: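 CYP17 enzyme activity measured in duplicate over a range of inhibitor concentrations. IC50 read from the dose–response curve as the concentration giving 50% inhibition.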

The target in experiment [5] is T1, Androgen receptor (Homo sapiens). Description: Induction of full length androgen receptor degradation in human CWR22Rv1 cells at 15 uM after 24 hrs by Western blot analysis. Format: cell-based. The gist of the method: (§1)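 CWR22Rv1 prostate cancer cells exposed to compound at 15 μM for 24 h. Protein lysates analysed by Western blot for f-AR and AR-V7 expression.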

Experiment [6] deals with T3, Androgen receptor (Homo sapiens, UniProt P10275).
T3 sequence (P10275 whole entry): T1 sequence (whole entry)
Description: Inhibition of DHT-induced androgen receptor transactivation in human LNCaP cells after 24 hrs by luciferase reporter gene assay relative to control. Format: cell-based.

For experiment [7], the target named is T1, Androgen receptor (Homo sapiens). Description: Induction of AR-V7 degradation in human CWR22Rv1 cells at 15 uM after 24 hrs by Western blot analysis. Format: cell-based. In outline:
as §1
(In general: Immunoblotting shows a protein as a band on a membrane.)

The target is the same in experiment [8]. Description: Induction of AR-V7 degradation in human CWR22Rv1 cells upto 7.5 uM after 72 hrs by Western blot analysis. It counts as cell-based. In outline:
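CWR22Rv1 cells treated across 0 → 7.5 μM for 72 h. Lysates analysed by Western blot for f-AR and AR-V7. EC50 taken from dose–response curves.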

Experiment [9] has as its system CWR22R. Description: Antitumor activity against human CWR22Rv1 cells xenografted in SCID mouse assessed as tumor growth inhibition at 0.15 mmol/kg, ip bid administered for 5 days per week relative to control. As to conditions: 22Rv1, ip, 120 h, read-out: TGI. It counts as functional.

In general, IC50 refers to the concentration needed to halve the response being measured. Read a low IC50 as higher potency. For `C[C@]12CC[C@@H](n3ccnc3)CC1=CC[C@@H]1[C@@H]2CC[C@]2(C)C(n3cnc4ccccc43)=CC[C@@H]12`, the inhibition entry in experiment [1] is “Active”. The IC50 in experiment [2] is 9.88 µM; in experiment [3], 8.91 µM.

As to `C[C@]12CCC=CC1=CC[C@@H]1[C@@H]2CC[C@]2(C)C(n3cnc4ccccc43)=CC[C@@H]12`, the inhibition entry in [1] is “Active”.

For the compound `COC(=O)c1ccc2c(c1)CC[C@@H]1[C@@H]2CC[C@]2(C)C(n3cnc4ccccc43)=CC[C@@H]12`, the inhibition result in experiment [1] was “Active”. In addition, the figures for the IC50 in [2], in [4] and in [3] were 8.74 µM, over 15 µM and 6.91 µM, respectively.

By EC50 is commonly meant the concentration at which the effect is half-maximal. High values mean weaker potency, low ones greater potency. With `C[C@]12CC[C@H](OCc3ccncc3)CC1=CC[C@@H]1[C@@H]2CC[C@]2(C)C(n3cnc4ccccc43)=CC[C@@H]12`, in experiment [1], the inhibition entry is “Active”. Moreover, the result in experiment [5], in [7] and in [8] was Active. Also, a half-maximal response in experiment [6] (EC50) required 1.65 µM. Also, the figures for the IC50 in experiment [2], in [4] and in [3] were 3.24 µM, over 15 µM and 2.45 µM, respectively.

`C[C@]12CC[C@H](O)CC1=CC[C@@H]1[C@@H]2CC[C@]2(C)C(c3cccnc3)=CC[C@@H]12` [ABIRATERONE] yielded an IC50 in [4] of 0.048 µM.

Take `C[C@]12CC[C@H](n3ccnc3)CC1=CC[C@@H]1[C@@H]2CC[C@]2(C)C(n3cnc4ccccc43)=CC[C@@H]12`: the inhibition entry in experiment [1] was “Active”. Besides, the outcome in experiment [5], in experiment [7] and in experiment [8] was Active. Further, in experiment [6], a half-maximal response (EC50) required 0.19 µM. The half-inhibitory concentration (IC50) in experiment [2] amounted to 2.54 µM; in [4] it was 0.48 µM; in experiment [3] it was 1.64 µM.

Regarding `C[C@]12CC[C@@H]3c4ccc(C(=O)O)cc4CC[C@H]3[C@@H]1CC=C2n1cnc2ccccc21`, in experiment [1], the inhibition result was “Active”. Further, the outcome in [7] was Active.

As for `C[C@]12CC[C@H](OC(=S)n3ccnc3)CC1=CC[C@@H]1[C@@H]2CC[C@]2(C)C(n3cnc4ccccc43)=CC[C@@H]12`, in [1], the inhibition entry was “Active”. Besides, in experiment [6], the EC50 was under 0.1 µM. The IC50 in experiment [2] worked out at 7.52 µM; in experiment [3], 9.57 µM.

`C[C@]12CC[C@@H]3c4ccc(O)cc4CC[C@H]3[C@@H]1CC=C2n1cnc2ccccc21`: in experiment [1], the inhibition entry was “Active”. The IC50 in experiment [2] worked out at 0.5 µM; in [4], 25.9 µM; in [3], 3.89 µM.

As to `CNC(=O)c1ccc(N2C(=S)N(c3ccc(C#N)c(C(F)(F)F)c3)C(=O)C2(C)C)cc1F` [ENZALUTAMIDE], in experiment [3], half-maximal inhibition (IC50) was put at 4.85 µM.

For the compound `C[C@]12CC[C@H]3[C@@H](C[C@@H](n4ccnc4)C45CC4CC[C@]35C)[C@@H]1CC=C2n1cnc2ccccc21` (some centres not stated), the inhibition result in experiment [1] is “Active”. In addition, the EC50 in experiment [6] stood at 0.47 µM. The IC50 in experiment [2] is 12.3 µM; in experiment [3], 6.61 µM.

On to `CO[C@H]1CC[C@@]2(C)C(=CC[C@@H]3[C@@H]2CC[C@]2(C)C(n4cnc5ccccc54)=CC[C@@H]32)C1`, for which, in [1], the inhibition entry was “Active”. The IC50 in [2] stood at 7.5 µM; in [4], 39 µM; in [3], 8.71 µM.

`C[C@]12CC[C@H](O)CC1=CC[C@@H]1[C@@H]2CC[C@]2(C)C(n3cnc4ccccc43)=CC[C@@H]12` [GALETERONE]: the IC50 in experiment [2] is 8.91 µM; in experiment [4], 0.14 µM; in experiment [3], 3.93 µM. Further, in experiment [9], the inhibition in vivo at 150 µmol/kg came to 60%.

With `C[C@]12CC[C@H](OCc3ccccc3)CC1=CC[C@@H]1[C@@H]2CC[C@]2(C)C(n3cnc4ccccc43)=CC[C@@H]12`, in experiment [1], the inhibition entry was “Active”. The IC50 amounted to 1.2 µM in experiment [2] and 5.12 µM in [3].

Turning to `C[C@]12CC[C@H](OCc3cccnc3)CC1=CC[C@@H]1[C@@H]2CC[C@]2(C)C(n3cnc4ccccc43)=CC[C@@H]12`, the inhibition entry in experiment [1] was “Active”. For the same compound, the IC50 in experiment [2] is 0.81 µM; in [3], 4.26 µM.

On to `C[C@]12CC[C@H](OC(=O)n3ccnc3)CC1=CC[C@@H]1[C@@H]2CC[C@]2(C)C(n3cnc4ccccc43)=CC[C@@H]12`, for which the inhibition in vivo at 150 µmol/kg in experiment [9] came out at 70%. Besides, the outcome in [7] and in experiment [8] was Active.
